# Laboratory results as given in ChEMBL document CHEMBL1154310, “Stereoselective synthesis and antimicrobial activity of benzofuran-based (1E)-1-(piperidin-1-yl)-N2-arylamidrazones” (2009).
# The source made the active and inactive calls. The rule behind the calls is not given here.
# Key:
# Aspergillus fumigatus [1] = test: Ratio of compound to grisofulvin activity against Aspergillus fumigatus at 5 mg/ml after 24 to 48 hrs by agar diffusion technique; type: functional
# Bacillus subtilis [2] = test: Ratio of compound to amoxicilline activity against Bacillus subtilis at 5 mg/ml after 24 to 48 hrs by agar diffusion technique; type: functional
# Candida albicans [3] = test: Antifungal activity against Candida albicans at 5 mg/ml after 24 to 48 hrs by agar diffusion technique; type: functional; conditions: read-out: IZ
# Method in brief: (§1)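 Clinical fungal or yeast isolates were seeded on malt extract agar (pH 5.4). 1 cm holes received 100 of test solution at 5 mg/ml in DMSO, with DMSO control holes and griseofulvin as the standard. Plates sat 1 h at 4 °C, then were incubated at 28 °C. Zone diameters were measured at 24–48 h.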
# Geotrichum candidum [4] = test: Ratio of compound to grisofulvin activity against Geotrichum candidum at 5 mg/ml after 24 to 48 hrs by agar diffusion technique; type: functional
# Pseudomonas aeruginosa [5] = test: Ratio of compound to amoxicilline activity against Pseudomonas aeruginosa at 5 mg/ml after 24 to 48 hrs by agar diffusion technique; type: functional
# Escherichia coli [6] = test: Ratio of compound to amoxicilline activity against Escherichia coli at 5 mg/ml after 24 to 48 hrs by agar diffusion technique; type: functional
# [7] = test system: Syncephalastrum racemosum; test: Ratio of compound to grisofulvin activity against Syncephalastrum racemosum at 5 mg/ml after 24 to 48 hrs by agar diffusion technique; type: functional
# Staphylococcus aureus [8] = test: Ratio of compound to amoxicilline activity against Staphylococcus aureus at 5 mg/ml after 24 to 48 hrs by agar diffusion technique; type: functional
# [9] = test system: Syncephalastrum racemosum; test: Antifungal activity against Syncephalastrum racemosum at 5 mg/ml after 24 to 48 hrs by agar diffusion technique; type: functional; conditions: read-out: IZ; method in brief: as §1
# Candida albicans [10] = test: Ratio of compound to grisofulvin activity against Candida albicans at 5 mg/ml after 24 to 48 hrs by agar diffusion technique; type: functional
# Escherichia coli [11] = test: Antibacterial activity against Escherichia coli at 5 mg/ml after 24 to 48 hrs by agar diffusion technique; type: functional; conditions: read-out: IZ
# Method in brief: (§2)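 Hole-plate diffusion on nutrient agar (pH 6.2) seeded with clinical bacterial isolates. 1 cm wells were filled with 100 of a 5 mg/ml DMSO solution, with DMSO-only control wells and amoxicilline as the reference. Plates were held at 4 °C for 1 h, then incubated at 37 °C. Inhibition zone diameter was read after 24–48 h.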
# Aspergillus fumigatus [12] = test: Antifungal activity against Aspergillus fumigatus assessed as aggregation of lysed mitochondria by transmission electron microscopy; type: functional, organism-based
# Method in brief: (§3)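 Treated A. fumigatus and C. albicans were fixed, dehydrated and stained. Ultrastructure was then examined by transmission electron microscopy at 80 kV and 25,000 magnification.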
# Aspergillus fumigatus [13] = test: Antifungal activity against Aspergillus fumigatus assessed as reduction in size of all morphological features by microscopy; type: functional, organism-based
# Method in brief: (§4)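 Agar cultures exposed to 100 of compound were examined directly by phase-contrast or bright-field microscopy with video-camera image analysis, at ×400 for multicellular and ×1000 for unicellular fungi.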
# Bacillus subtilis [14] = test: Antibacterial activity against Bacillus subtilis at 5 mg/ml after 24 to 48 hrs by agar diffusion technique; type: functional; conditions: read-out: IZ; method in brief: as §2
# Candida albicans [15] = test: Antifungal activity against Candida albicans after 24 to 48 hrs by serial dilution technique; type: functional
# Method in brief: (§5)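 MIC by serial dilution: DMSO solutions started at a maximum of 500 and were diluted twofold in succession. Each dilution was inoculated with the test organism, and inhibition zones were measured by agar diffusion.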
# Candida albicans [16] = test: Antifungal activity against Candida albicans assessed as shrinking of cell membrane by transmission electron microscopy; type: functional, organism-based; method in brief: as §3
# Aspergillus fumigatus [17] = test: Antifungal activity against Aspergillus fumigatus assessed as distortion of cellular sub-organs by transmission electron microscopy; type: functional, organism-based; method in brief: as §3
# Aspergillus fumigatus [18] = test: Antifungal activity against Aspergillus fumigatus assessed as appearance of chlamydospore at 100 uL by microscopy; type: functional, organism-based; method in brief: as §4
# Candida albicans [19] = test: Antifungal activity against Candida albicans assessed as distortion of cellular sub-organs by transmission electron microscopy; type: functional, organism-based; method in brief: as §3
# Pseudomonas aeruginosa [20] = test: Antibacterial activity against Pseudomonas aeruginosa at 5 mg/ml after 24 to 48 hrs by agar diffusion technique; type: functional; conditions: read-out: IZ; method in brief: as §2
# Geotrichum candidum [21] = test: Antifungal activity against Geotrichum candidum at 5 mg/ml after 24 to 48 hrs by agar diffusion technique; type: functional; conditions: read-out: IZ; method in brief: as §1
# Aspergillus fumigatus [22] = test: Antifungal activity against Aspergillus fumigatus assessed as shrinking of cell membrane by transmission electron microscopy; type: functional, organism-based; method in brief: as §3
# Candida albicans [23] = test: Antifungal activity against Candida albicans assessed as appearance of elongated and swollen cells at 100 uL by microscopy; type: functional, organism-based; method in brief: as §4
# Staphylococcus aureus [24] = test: Antibacterial activity against Staphylococcus aureus at 5 mg/ml after 24 to 48 hrs by agar diffusion technique; type: functional; conditions: read-out: IZ; method in brief: as §2
# Aspergillus fumigatus [25] = test: Antifungal activity against Aspergillus fumigatus after 24 to 48 hrs by serial dilution technique; type: functional; method in brief: as §5
# Candida albicans [26] = test: Antifungal activity against Candida albicans assessed as aggregation of lysed mitochondria by transmission electron microscopy; type: functional, organism-based; method in brief: as §3
# Aspergillus fumigatus [27] = test: Antifungal activity against Aspergillus fumigatus at 5 mg/ml after 24 to 48 hrs by agar diffusion technique; type: functional; conditions: read-out: IZ; method in brief: as §1
# Aspergillus fumigatus [28] = test: Antifungal activity against Aspergillus fumigatus assessed as increase in thickness of hyphal cell wall and cell membrane by transmission electron microscopy; type: functional, organism-based; method in brief: as §3
# Staphylococcus aureus [29] = test: Antibacterial activity against Staphylococcus aureus after 24 to 48 hrs by serial dilution technique; type: functional; method in brief: as §5
# Candida albicans [30] = test: Antifungal activity against Candida albicans assessed as increase in thickness of hyphal cell wall and cell membrane by transmission electron microscopy; type: functional, organism-based; method in brief: as §3
# Candida albicans [31] = test: Antifungal activity against Candida albicans assessed as occurrence of cellular aggregation by microscopy; type: functional, organism-based; method in brief: as §4
SMILES,Ratio (Aspergillus fumigatus [1]),Ratio (Bacillus subtilis [2]),zone of inhibition at 5000 µg/mL (Candida albicans [3]) [mm],Ratio (Geotrichum candidum [4]),Ratio (Pseudomonas aeruginosa [5]),Ratio (Escherichia coli [6]),Ratio [7],Ratio (Staphylococcus aureus [8]),zone of inhibition at 5000 µg/mL [9] [mm],Ratio (Candida albicans [10]),zone of inhibition at 5000 µg/mL (Escherichia coli [11]) [mm],zone of inhibition at 5000 µg/mL (Bacillus subtilis [14]) [mm],zone of inhibition at 5000 µg/mL (Staphylococcus aureus [24]) [mm],zone of inhibition at 5000 µg/mL (Aspergillus fumigatus [27]) [mm],further results
Cc1c(C(=O)N/N=C(/C=C/c2ccccc2)C(=N/Nc2ccc([N+](=O)[O-])cc2)\N2CCCCC2)oc2ccccc12,0,0,17,0,0,0.29,1.1,0,21,1.7,8,–,–,–,–
CC(=N\NC(=O)c1oc2ccccc2c1C)/C(=N/Nc1ccc([N+](=O)[O-])cc1)N1CCCCC1,1.28,0.83,18,1.2,0.35,0.71,1.16,0.87,22,1.8,20,20,26,32,Activity (Aspergillus fumigatus [12]): Active; Activity (Aspergillus fumigatus [13]): Active; MIC (Candida albicans [15]): 75 µg/mL; Activity (Candida albicans [16]): Active; Activity (Aspergillus fumigatus [17]): Active; Activity (Aspergillus fumigatus [18]): Active; Activity (Candida albicans [19]): Active; zone of inhibition at 5000 µg/mL (Pseudomonas aeruginosa [20]): 7 mm; zone of inhibition at 5000 µg/mL (Geotrichum candidum [21]): 12 mm; Activity (Aspergillus fumigatus [22]): Active; Activity (Candida albicans [23]): Active; MIC (Aspergillus fumigatus [25]): 25 µg/mL; Activity (Candida albicans [26]): Active; Activity (Aspergillus fumigatus [28]): Active; MIC (Staphylococcus aureus [29]): 75 µg/mL; Activity (Candida albicans [30]): Active
CC(=N\NC(=O)c1oc2ccccc2c1C)/C(=N/Nc1ccccc1)N1CCCCC1,1.12,0,14,0,0,0.61,0.84,0.5,16,1.4,17,–,15,28,–
C/C=N/NC(=O)c1oc2ccccc2c1C,0,0,8,0,0,0.71,0,0.53,–,0.8,20,–,16,–,–
CC(=N\NC(=O)c1oc2ccccc2c1C)/C(Cl)=N/Nc1ccc(C)cc1,0,0.29,6,0,0,0,0,0,–,0.6,–,7,–,–,–
CC1(C)S[C@@H]2[C@H](NC(=O)[C@H](N)c3ccc(O)cc3)C(=O)N2[C@H]1C(=O)O [AMOXICILLIN],1,1,10,1,1,1,1,1,19,1,28,24,30,25,zone of inhibition at 5000 µg/mL (Pseudomonas aeruginosa [20]): 20 mm; zone of inhibition at 5000 µg/mL (Geotrichum candidum [21]): 10 mm; MIC (Staphylococcus aureus [29]): 50 µg/mL
CC(=N\NC(=O)c1oc2ccccc2c1C)/C(=N/Nc1ccc([N+](=O)[O-])cc1)S(=O)(=O)c1ccccc1,0,0.42,15,0,0,0.21,0,0.27,–,1.5,6,10,8,–,–
CC(=N\NC(=O)c1oc2ccccc2c1C)/C(Cl)=N/Nc1ccc(Br)cc1,0,0.38,10,0,0,0,0.26,0,5,1,–,9,–,–,–
Cc1c(C(=O)N/N=C/C=C/c2ccccc2)oc2ccccc12,0,0.33,5,0,0,0,0,0,–,0.5,–,8,–,–,–
CC(=N\NC(=O)c1oc2ccccc2c1C)/C(Cl)=N/Nc1ccc([N+](=O)[O-])cc1,0.56,0.25,12,0.5,0.25,0.36,0,0.4,–,1.2,10,6,12,14,zone of inhibition at 5000 µg/mL (Pseudomonas aeruginosa [20]): 5 mm; zone of inhibition at 5000 µg/mL (Geotrichum candidum [21]): 5 mm
CC(=N\NC(=O)c1oc2ccccc2c1C)/C(=N/Nc1ccc([N+](=O)[O-])cc1)NO,0,0,9,0,0,0,1.05,0,20,0.9,–,–,–,–,–
CC(=N\NC(=O)c1oc2ccccc2c1C)/C(Cl)=N/Nc1ccccc1,0,0,6,0,0,0,0,0,–,0.6,–,–,–,–,–
Cc1c(C(=O)N/N=C(/C=C/c2ccccc2)C(=N/Nc2ccccc2)\N2CCCCC2)oc2ccccc12,0.84,0.63,15,0,0,0.5,1,0.53,19,1.5,14,15,16,21,–
Cc1c(C(=O)N/N=C(/C=C/c2ccc(Cl)cc2)C(=N/Nc2ccc(Br)cc2)\N2CCCCC2)oc2ccccc12,0,0.67,14,0,0,0.36,1.05,0.33,20,1.4,10,16,10,–,–
COc1ccc(N/N=C(Cl)/C(C)=N/NC(=O)c2oc3ccccc3c2C)cc1,0,0,10,0,0,0,0,0,–,1,–,–,–,–,–
COC1=CC(=O)C[C@@H](C)[C@]12Oc1c(Cl)c(OC)cc(OC)c1C2=O [GRISEOFULVIN],–,–,–,–,–,–,–,–,–,–,–,–,–,–,MIC (Candida albicans [15]): 75 µg/mL; Activity (Candida albicans [31]): Active; MIC (Aspergillus fumigatus [25]): 50 µg/mL
